Screening data deposited in PubChem BioAssay by several laboratories.
Compounds with a hit are over-represented: about 3.6% of the library has one in this group of screens.
Hsp70 activator: switches on Hsp70 transcription | HeLa Hsp70 promoter luciferase reporter, luminescence; scaled: vehicle 0, proteasome-inhibitor control 100% | activation, % at 10 µM | 0.04% of 200,000 active;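 active = activation above the mean across all tested compounds plus 3 SD, cutoff set per campaign, cut at about 5.5% in these data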
STAT3 activator: STAT3 signaling activation. activation (% of control), % at 5.6 µM. U3A cells, IL-6 STAT3-luciferase reporter, luminescence; 100% = signal with IL-6 EC80 alone. 0.91% of 190,000 active;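 active = activation above the screen-wide mean of compound activation plus 3 SD, cut at about 130% in these data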
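Material: human STAT1-deficient U3A cells with stable STAT3-luciferase reporter / Probe or stimulus: IL-6 stimulus at 33 ng/mL final / Schedule: 1 h compound pre-exposure, 6 h IL-6 stimulation, 37 °C / Technique: luminescence / Read-out basis: percent of IL-6-only median luminescence / Control set: IL-6-only high control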
PERK inhibitor: blocks human PERK kinase. 0.17% of 220,000 active. Q9NZJ5. inhibition, % at 5.6 µM. CHO PERK-DD fusion, SEAP luminescence translation reporter. AID 1416;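 active = inhibition above the mean inhibition of all tested compounds plus 3 SD, set separately per screening campaign, cut at about 2.9% in these data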;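 note: PERK kinase domain activated by AP20187 dimerizer at 100 nM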
AHR act: activators of human aryl hydrocarbon receptor; AHR-responsive luciferase reporter cells, luminescence; AID 2796; activation, % at 5 µM; 2.5% of 320,000 active; in the data active = activation above about 47%
Target sequence (P35869 whole entry, looked up): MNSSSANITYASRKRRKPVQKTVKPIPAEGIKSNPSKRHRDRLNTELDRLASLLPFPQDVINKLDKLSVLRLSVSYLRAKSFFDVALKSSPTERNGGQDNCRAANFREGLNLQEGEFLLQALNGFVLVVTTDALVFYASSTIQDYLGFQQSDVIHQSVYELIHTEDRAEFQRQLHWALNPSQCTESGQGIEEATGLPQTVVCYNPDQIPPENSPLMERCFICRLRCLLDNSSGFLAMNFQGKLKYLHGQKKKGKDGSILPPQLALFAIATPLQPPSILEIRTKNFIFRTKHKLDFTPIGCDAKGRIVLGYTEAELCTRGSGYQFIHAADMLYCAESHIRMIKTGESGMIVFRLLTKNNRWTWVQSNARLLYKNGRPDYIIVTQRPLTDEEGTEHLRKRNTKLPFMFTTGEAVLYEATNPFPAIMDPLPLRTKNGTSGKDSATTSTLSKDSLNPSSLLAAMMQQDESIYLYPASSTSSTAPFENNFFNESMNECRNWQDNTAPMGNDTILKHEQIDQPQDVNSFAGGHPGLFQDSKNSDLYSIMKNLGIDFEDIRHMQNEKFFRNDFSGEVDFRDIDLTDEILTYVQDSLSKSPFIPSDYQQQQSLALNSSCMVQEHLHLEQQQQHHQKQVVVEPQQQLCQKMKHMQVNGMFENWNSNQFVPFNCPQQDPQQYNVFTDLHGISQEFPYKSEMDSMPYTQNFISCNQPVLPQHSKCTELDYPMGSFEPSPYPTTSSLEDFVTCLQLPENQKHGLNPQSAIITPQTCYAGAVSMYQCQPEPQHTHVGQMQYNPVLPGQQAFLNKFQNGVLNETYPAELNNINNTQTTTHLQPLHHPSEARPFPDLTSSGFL
PolyA inhibitor: yeast polyadenylation inhibition; S. cerevisiae SKY197-pL101 polyadenylation reporter, beta-gal luminescence; efflux-impaired pdr1/pdr3 knockout yeast; score 100 = 6 SD above DMSO; activity score, % at 12 µM; 0.02% of 300,000 active;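 active = lowest replicate activity score at least 50, where 100 means six control SD above control mean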;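 note: yeast exposed to compound for 9 h at 30 °C; higher score means more reporter readthrough which indicates perturbed polyadenylation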
HSF1 inh: HSF1 inhibition; NIH3T3-HGL HSE-luciferase, MG132-induced, luminescence 8 h; active compounds read low; activity change, negative = inhibition, % at 7.5 µM (by protocol); 0.77% of 300,000 active;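 active = more than half of replicate wells show activity change below -50%, luminescence cut by over half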;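 note: luciferase reports HSF-1 transcriptional activity via heat shock element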
AHR act confirm: human AHR activation, confirmation; AID 2845; shares compounds with AHR act; human cells, AHR-responsive luciferase reporter, luminescence; 87% of 2,300 active; activation, % at 9 µM; in the data active = activation above about 49%;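 note: HepG2 hepatoma cells carrying a DRE-driven firefly luciferase reporter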
PXR counter: activates human PXR in AHR activator counter-screen; AID 434939; activation, % at 11.6 µM; 88% of 2,300 active; shares compounds with AHR act; cell-based PXR reporter, luciferase luminescence; in the data active = activation above about 11%;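 note: human hepatoma DPX-2 cells expressing full-length human PXR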
Numbers stand for hits; 0 = inactive; - = not tested or not shown.

SMILES | Hsp70 activator | STAT3 activator | PERK inhibitor | AHR act | PolyA inhibitor | HSF1 inh | AHR act confirm | PXR counter
C=CCn1c(NC(=O)c2ccccc2)nc2ccccc21 | - | - | - | 87 | 0 | 0 | 126 | 33
COc1cccc(C(=O)Nc2ccc(NC(=O)C3CCCCC3C(=O)O)cc2)c1 (stereo unspecified) | - | - | - | 0 | 0 | 0 | - | -
Cc1ccc2nc(Nc3nc(C)cc(C(F)(F)F)n3)nc(C)c2c1 | 0 | 0 | 0 | 98.4 | 0 | 0 | 94.6 | 130.8
Brc1ccccc1/C=N/Nc1ccc2ccccc2n1 | 0 | 0 | 0 | 93.7 | 0 | 0 | 131.1 | 14.5
O=C(c1cc(F)ccc1F)C1CCCN(Cc2cccn2-c2ccccn2)C1 (stereo unspecified) | - | - | 0 | 0 | 0 | 0 | - | -
OCCSc1nc(-c2ccccc2)nc2ccc(F)cc12 | 0 | 0 | 0 | 102.0 | 0 | 0 | 95.5 | 24.1
Cc1ccc[n+](CC(=O)c2ccc(Br)cc2)c1C | - | - | - | 83.1 | 0 | 0 | 47.2 | -
CCOc1ccc(C(C(=O)NC2CCCCC2)N(C(=O)c2csnn2)C2CC2)cc1 (stereo unspecified) | - | - | - | 0 | 0 | 0 | - | -
COc1ccc(CCNC(=O)c2ccc3c(c2)NC(=O)C(CSCc2cc(C)ccc2C)N3)cc1OC (stereo unspecified) | - | - | - | 0 | 0 | 0 | - | -
Cc1nc(N2CCOCC2)c2oc3ccccc3c2n1 | 0 | 0 | 0 | 99.5 | 0 | 0 | 92.3 | 24.2
COc1cc(NC(=O)c2noc(C)c2[N+](=O)[O-])c(OC)cc1Cl | - | - | - | 80 | 0 | 0 | 102 | 30
O=C(Nc1ccccc1C(=O)N/N=C/c1ccco1)c1ccc(F)cc1 | 0 | 0 | 0 | 200.4 | 0 | 0 | 111.4 | 12.3
COc1ccc(OC)c(NC(=O)c2ccc3c(c2)OCO3)c1 | - | - | - | 111.6 | 0 | 0 | 101.8 | 22.4
Cc1ccc(C)c(NC(=O)c2nc(Cl)ccc2Cl)c1 | 0 | 0 | 0 | 81 | 0 | 0 | 106 | 112
Cc1cc(SCC(=O)O)nc2ccccc12 | 0 | 0 | 0 | 0 | 0 | 0 | - | -
COc1ccccc1NC(=O)c1ccc2c(c1)nnn2C | 0 | 0 | 0 | 94.9 | 0 | 0 | 74.2 | -
O=C(Nc1cc(Cl)ccc1-n1cncn1)c1cccs1 | - | - | - | 84 | 0 | 0 | 116 | 20
Cc1cccc(NC(=O)C2c3ccccc3Oc3ccccc32)n1 | 0 | 0 | 0 | 0 | 0 | 0 | - | -
CN1CCN(c2nc(-c3ccc(Br)cc3)nnc2-c2ccccc2)CC1 | 0 | 0 | 0 | 131.8 | 0 | 0 | 90.2 | 48.8
O=C(N/N=C/c1cccs1)c1cc(-c2ccc(Cl)s2)[nH]n1 | - | - | - | 0 | 0 | 0 | - | -
CN(CC(=O)NC(=O)NC1CCCCC1)CC(=O)Nc1ccc(Cl)cc1 | - | - | - | 0 | - | - | - | -
O=C1CCc2cc(NS(=O)(=O)c3ccccc3)cc3c2N1CC3 | - | - | - | 0 | 0 | 0 | - | -
CCOC(=O)Nc1nc2ccccc2s1 | 0 | 0 | 0 | 0 | 0 | 0 | - | -
Cc1ccc(F)cc1NC(=O)CSc1nnc(CNC(=O)c2ccco2)n1C | - | - | - | 0 | 0 | 0 | - | -
COc1ccc(N(CC(C)C)S(=O)(=O)c2nnc(NC(=O)c3ccco3)s2)cc1 | - | - | - | 0 | 0 | 0 | - | -
SMILES | Hsp70 activator | STAT3 activator | PERK inhibitor | AHR act | PolyA inhibitor | HSF1 inh | AHR act confirm | PXR counter
CN(C(=O)c1nn(C)c2c1CSc1ccccc1-2)c1ccc(F)cc1 | - | - | - | 105.4 | 0 | 0 | 47.5 | 64.2
COc1cc(NC(=O)c2ccnn2C)c(OC)cc1Cl | 0 | 0 | 0 | 129 | 0 | 0 | 135 | 23
COc1ccc(NC(=O)/C=N/O)cc1 | 0 | 0 | 0 | 0 | 0 | 0 | - | -
Cc1ccc(CN2CCN(C(=O)CC(C)C)CC2)cc1 | - | - | - | 0 | 0 | 0 | - | -
Cc1ccc(Nc2ncccc2C(N)=O)cc1 | 0 | 0 | 0 | 151 | 0 | 0 | 133 | -
O=C(Nc1cccc(-c2csc(Nc3cccc(C(F)(F)F)c3)n2)c1)c1ccccc1 | - | - | - | 0 | 0 | 0 | - | -
Oc1c(C(c2ccccc2)N2CCc3ccccc3C2)sc2ncnn12 (stereo unspecified) | 0 | 0 | 0 | 89 | 0 | 0 | 86 | 40
COc1ccccc1CN1CC(C(=O)NCc2cc(F)ccc2C)CCC1=O (stereo unspecified) | - | - | - | - | 0 | 0 | - | -
O=C(c1cccc(C(F)(F)F)c1)c1c[nH]c(C(=O)NCC2CCCO2)c1 (stereo unspecified) | 0 | 0 | 0 | 0 | 0 | 0 | - | -
O=C(Nc1ccccc1)c1oc2ccccc2c1NC(=O)C1CC1 | - | - | - | 102.5 | 0 | 0 | 0 | 51.4
C[C@H](NC(=O)[C@@H]1CSC2c3ccccc3C(=O)N21)C(=O)NCCc1ccc(F)cc1 (stereo partly specified) | - | - | - | 95.5 | 0 | 0 | 104.2 | 54.9
CCOc1ccc2nc(/N=C/c3c(C)[nH]n(-c4ccc(C)cc4)c3=O)sc2c1 | 0 | 0 | 0 | 88.8 | 0 | 0 | 66.9 | 21.9
O=C(CSc1nc(-c2ccccc2Cl)ns1)Nc1ccc2c(c1)OCO2 | 0 | 0 | 0 | 87.1 | 0 | 0 | 72.5 | 16.6
COc1ccc(NS(=O)(=O)c2ccc3c(c2)NC(=O)C(C)S3)cc1 (stereo unspecified) | - | - | - | 0 | 0 | 0 | - | -
O=C1CN(C(=O)CNC(=O)c2cccc(Cl)c2)c2ccccc2N1 | 0 | 0 | 0 | 0 | 0 | 0 | - | -
Cc1ccsc1CN(C)CC(=O)NCC(=O)Nc1ccc(F)cc1 | - | - | - | 0 | - | - | - | -
COc1ccccc1NC(=O)c1ccc(-n2ccnc2)c([N+](=O)[O-])c1 | - | - | - | 94.9 | 0 | 0 | 104.0 | 20.4
O=C1N/C(=N\N=C\c2ccco2)SC1Cc1ccccc1[N+](=O)[O-] (stereo unspecified) | - | - | 0 | 83 | 0 | 0 | 71 | 28
COc1ccccc1C(=O)NC(CCSC)C(=O)NCC(c1cccs1)N1CCOCC1 (stereo unspecified) | - | - | - | 0 | 0 | 0 | - | -
CCCS(=O)(=O)Nc1c(OC)ccc2c1c(C(=O)OCC)c(C)n2C | 0 | 0 | 0 | 84.7 | 0 | 0 | 74.2 | 118.9
O=c1c[n+]([O-])c2ccccc2n1OCc1c(F)cccc1F | 0 | 0 | 0 | 80 | 0 | 0 | 92 | 43
COc1ccccc1NC(=O)c1cc(=O)[nH]c2ccccc12 | - | - | - | 80.2 | 0 | 0 | 92.0 | 15.6
O=C(Nc1ccccc1C(=O)N/N=C/c1ccco1)c1ccc(Cl)cc1 | 0 | 0 | 0 | 86.5 | 0 | 0 | 94.1 | 29.9
COCCNc1nc(-c2ccccc2)nc2ccccc12 | 0 | 0 | 0 | 0 | 0 | 0 | - | -
Cc1ccc(/C=N/Nc2ncnc3nc[nH]c23)cc1 | - | - | 0 | 115.2 | 0 | 0 | 104.2 | 84.1
C=CCn1c(=N)n(CC(=O)c2ccc(Br)cc2)c2ccccc21 | - | - | - | 86 | 0 | 0 | 96 | 31
Cc1ccccc1C(=O)Nc1ccccc1C(=O)N/N=C\c1ccco1 | 0 | 0 | 0 | 0 | 0 | 0 | - | -
Fc1cccc(/C=N/Nc2ncnc3nc[nH]c23)c1 | 0 | 0 | 0 | 105.4 | 0 | 0 | 77.6 | 32.7
COc1c(S(=O)(=O)N2CCN(C)CC2)ccc(Cl)c1Cl | - | - | - | 0 | 0 | 0 | - | -
